We go through seven molecules from ChEMBL document CHEMBL1158078, “Integerrimides A and B, cyclic heptapeptides from the latex of Jatropha integerrima” (J Nat Prod, 2006).

As usually defined, the inhibition is the percentage by which the read-out fell short of the control. A high value points to a strong effect. As a reminder, the MIC is the smallest concentration in the dilution series that meets the test's criterion for growth inhibition. A higher MIC goes with a less susceptible organism. In general, IC50 refers to the concentration that gives 50% inhibition.

One series deals with Capan-2. Nature of the series: Inhibition of cell migration of human Capan 2 cells at 50 uM after 20 h by scratch migration assay. The settings on record: Capan-2, 20 h.
For series [1], the system named is IPC-298. Nature of the series: Antiproliferative activity against human IPC298 cells assessed as cell density at 50 uM after 2 days. The series is classed as functional. An outline of the steps:
(§1)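 IPC-298 melanoma cells grown in DMEM/Ham's F12 with stabilized L-glutamine, 10% heat-inactivated FCS, penicillin/streptomycin. Plated at 100 000 cells per cm², cultured with or without compound (10 and 50 μM) for 2 days. Viable cells counted on phase-contrast digital pictures as cells per 0.36 mm². Debris and apoptotic nuclei judged by microscopy.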

In series [2] the test system is Candida albicans. In words: Antimicrobial activity against Candida albicans ATCC 90028 at 50 ug/mL by tetrazolium/formazan assay. The series is classed as functional, organism-based. An outline of the steps: (§2)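 Candida albicans ATCC 90028 tested by tetrazolium/formazan assay; compounds at 50 μg/mL.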
Series [3] relates to IPC-298. In words: Cytotoxicity against human IPC298 cells assessed as apoptotic cell nuclei level at 50 uM after 2 days. The series is classed as functional, cell-based. An outline of the steps: as §1
A short description of series [4]: Toxicity against E7 chicken spinal cord neurons assessed as effect on cell viability at 50 uM after 2 days. Further details: species or system Gallus gallus. The settings on record: 48 h.
Series [5] in a line: Toxicity against chicken medulla neurons assessed as effect on cell viability at 50 uM after 24 hrs. The arrangement: species or system Gallus gallus.
Series [6] is filed under the species Gallus gallus. Nature of the series: Inhibition of neurite outgrowth in E7 chicken spinal cord neurons at 50 uM after 2 days. The series is classed as functional. The gist of the method: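 Spinal cord (anterior) from 7-day chicken embryos dissociated with trypsin/DNAseI at 37 °C for 20 min, washed in HEPES-buffered medium. 50 000 cells plated per 1 cm² on polylysine/fibronectin coating in HBM with 10% FCS at 37 °C, no CO₂. Cultured with or without compound (10 or 50 μM) for 2 days; neurites scored by phase-contrast microscopy.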

The species named for another series is Homo sapiens. In words: Effect on cell viability of human Capan II cells assessed as cell morphology changes at 50 uM after 20 h.
For series [7], the system named is Human alphaherpesvirus 1. Nature of the series: Antiviral activity against HSV1 ATCC VR260 at 50 ug/mL by colorimetry. The class given is functional, organism-based. The gist of the method:
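Against HSV-1 strain ATCC VR 260, colorimetric method; compounds at 50 μg/mL; acyclovir as positive control.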

The subject of another series is Plasmodium falciparum. Nature of the series: Antimalarial activity against multidrug-resistant Plasmodium falciparum K1 at 10 ug/mL. The class given is functional, organism-based. An outline of the steps: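 P. falciparum K1 maintained in continuous culture; in vitro activity quantified by microculture radioisotope technique; compounds tested at 10 μg/mL.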
Series [8] is filed under the species Gallus gallus. Nature of the series: Inhibition of blebbistatin-induced neurite outgrowth in chicken medulla neurons at 50 uM after 24 hrs. The series is classed as functional.
In series [9] the test system is IPC-298. In words: Cytotoxicity against human IPC298 cells assessed as cell debris level at 50 uM after 2 days. The series is classed as functional, cell-based. The gist of the method:
as §1

Series [10] has as its system Mycobacterium tuberculosis. Nature of the series: Antimycobacterial activity.
Series [11] concerns Human alphaherpesvirus 1. Nature of the series: Antiviral activity against HSV1 ATCC VR260 by colorimetry. The class given is functional, organism-based. An outline of the steps:
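HSV-1 strain ATCC VR 260; colorimetric method; compounds tested at 50 μg/mL; acyclovir as positive control.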

Series [12] concerns Candida albicans. Nature of the series: Antimicrobial activity against Candida albicans ATCC 90028 by tetrazolium/formazan assay. The series is classed as functional, organism-based. The gist of the method:
as §2

Converted amounts (≈) assume the structure as drawn. The source made the active and inactive calls. Residues, ends and D or L forms follow the SMILES beside them.

In the series with Capan-2, `CC(C)C[C@@H]1NC(=O)CNC(=O)[C@H](Cc2c[nH]c3ccccc23)NC(=O)[C@@H]2CCCN2C(=O)[C@H]([C@@H](C)O)NC(=O)[C@H](CC(C)C)NC(=O)[C@H](CC(C)C)NC1=O` [INTEGERRIMIDE A] (cyclo(GLLLTPW)) came in with an inhibition at 50 µM of 30%. Also, the Activity in the series with IPC-298 [1] is 40%; in series [4] it was “Non-toxic”; in [5], “Non-toxic”. For the same molecule, the outcome in the series with Candida albicans [2], with IPC-298 [3], in the series filed under Homo sapiens, in the series on Human alphaherpesvirus 1 [7], in the series with Plasmodium falciparum and in the series with IPC-298 [9] was inactive. The outcome in the series filed under Gallus gallus [6] and in the series listed under Gallus gallus [8] was Active.

For `NNC(=O)c1ccncc1` [ISONIAZID], inhibition of growth in [10] (MIC) required 0.1 µg/mL (≈ 0.729 µM).

In turn, `Nc1nc2c(ncn2COCCO)c(=O)[nH]1` [ACYCLOVIR] returned an IC50 in the series on Human alphaherpesvirus 1 [11] of 0.5 µg/mL (≈ 2.22 µM).

For `CO[C@H]1/C=C/O[C@@]2(C)Oc3c(C)c(O)c4c(O)c(c(/C=N/N5CCN(C)CC5)c(O)c4c3C2=O)NC(=O)/C(C)=C\C=C\[C@H](C)[C@H](O)[C@@H](C)[C@@H](O)[C@@H](C)[C@H](OC(C)=O)[C@@H]1C` [RIFAMPIN], the lowest concentration to inhibit growth in series [10] (MIC) was 0.0023 µg/mL (≈ 0.00279 µM).

With `NC[C@H]1O[C@H](O[C@H]2[C@H](O)[C@@H](O[C@H]3O[C@H](CO)[C@@H](O)[C@H](N)[C@H]3O)[C@H](N)C[C@@H]2N)[C@H](O)[C@@H](O)[C@@H]1O` [KANAMYCIN], in series [10], the MIC amounted to 2.5 µg/mL (≈ 5.16 µM). This MIC lies about 1100-fold higher than the previous one.

For the molecule `CC(C)C[C@@H]1NC(=O)[C@H](C)NC(=O)[C@H](Cc2c[nH]c3ccccc23)NC(=O)[C@@H]2CCCN2C(=O)[C@H](CO)NC(=O)[C@H](C(C)C)NC(=O)[C@H](CC(C)C)NC1=O` [INTEGERRIMIDE B] (cyclo(ALLVSPW)), testing at 50 µM in the series with Capan-2 gave an inhibition of 20%. The Activity with IPC-298 [1] is 40%; in [4], “Non-toxic”; in series [5], “Non-toxic”. The outcome in the series on Candida albicans [2], with IPC-298 [3], in the series filed under Homo sapiens, with Human alphaherpesvirus 1 [7], with Plasmodium falciparum and in the series with IPC-298 [9] was inactive. Further, the result in the series listed under Gallus gallus [6] was Active.

`C[C@@H]1[C@H](O)[C@@H](C)/C=C/C=C/C=C/C=C/C=C/C=C/C=C/[C@H](O[C@@H]2O[C@H](C)[C@@H](O)[C@H](N)[C@@H]2O)C[C@@H]2O[C@](O)(C[C@@H](O)C[C@@H](O)[C@H](O)CC[C@@H](O)C[C@@H](O)CC(=O)O[C@H]1C)C[C@H](O)[C@H]2C(=O)O` [AMPHOTERICIN B]: the concentration for half-maximal inhibition (IC50) in the series with Candida albicans [12] stood at 0.08 µg/mL (≈ 0.0866 µM).
